# Laboratory results: ChEMBL document CHEMBL1143714, “Nocardichelins A and B, siderophores from Nocardia strain acta 3026” (2007)
# Active and inactive are the calls of the source. The calls are words filed in the database; no cut-off is given here.
# Experiments:
# Saccharomyces cerevisiae = assay: Growth inhibition against yeast after 48 hrs by agar plate diffusion assay; format: functional, organism-based
# Summary of the method: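 10 µL sample aliquots applied to 6 mm filter disks placed on inoculated test plates; fungal plates incubated 48 h at temperature optimal for the test organism; activity read from growth inhibition on agar.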
# AGS = assay: Growth inhibition of human AGS cells after 48 hrs; format: functional
# Summary of the method: (§1)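 Run per NCI guidelines. Cells grown in RPMI 1640 with 10% fetal calf serum, 5% CO2, humidified. Compounds added after 24 h as DMSO solutions at 0.1-10 µg/mL, 0.1% final DMSO, then 48 h further culture. Cell count by sulforhodamine B protein staining. GI50 (50% growth inhibition) and TGI derived.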
# HepG2 = assay: Growth inhibition of human HepG2 cells after 48 hrs; format: functional; details: HepG2, 48 h; summary of the method: as §1
# [1] = Growth inhibition of human MCF cells after 48 hrs; format: functional; summary of the method: as §1
GI50 (AGS),GI50 (HepG2),SMILES,Activity (Saccharomyces cerevisiae),TGI (AGS),TGI (HepG2),GI50 [1],TGI [1]
28.2 nM,282 nM,CCCCCCCCCCCCC/C=C\C(=O)N(O)CCCCCNC(=O)CCC(=O)N(O)CCCCCNC(=O)[C@@H]1COC(c2ccccc2O)=N1 [NOCARDICHELIN A],inactive,202 nM,471 nM,202 nM,538 nM
44.7 nM,69.9 nM,CCCCCCCCCCC/C=C\C(=O)N(O)CCCCCNC(=O)CCC(=O)N(O)CCCCCNC(=O)[C@@H]1COC(c2ccccc2O)=N1 [NOCARDICHELIN B],inactive,1500 nM,335 nM,1130 nM,3490 nM
